Lipid droplet = hepatic lipid droplet formation modulation; AML12 mouse hepatocytes, oleate lipid droplets, BODIPY imaging; inhibition, % at 6.5 µM; actives 0.4% (n = 240,000); AID 1656;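 active = lipid droplet intensity inhibited by at least 50%, with more than 500 cells counted; inconclusive = wells with under 300 cells, treated as cytotoxic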
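Material: mouse AML12 hepatocyte cell line, fixed after treatment; Timing: compound with oleate, overnight; Technique: high-content imaging of BODIPY-stained droplets and DAPI nuclei; Probe or stimulus: oleate, 100 µM final; Dosing: compound at 6.5 µM only.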
Arr AP2 block = human beta-arrestin and AP2 interaction inhibition. inhibition, % at 10 µM. actives 0.31% (n = 340,000). FITC-arrestin peptide / GST-AP2 beads, flow cytometry; AP2 beta2 appendage carries R879A mutation;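 active = inhibition above a set limit, near 3 SD of compounds lacking own fluorescence, cut at about 54% in these data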;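 also: plate controls were DMSO wells for no effect and 5 µM unlabelled arrestin peptide for full effect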
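Assay system: GST-AP2 R879A bound to glutathione beads, E. coli-expressed; Medium: PBS with 0.05% Tween 20 and 0.1% BSA; Also added: fluorescein-tagged arrestin peptide at 50 nM final; Timing: 12 min plus 1 h, RT; Measured by: flow cytometry, FL1 (488/535 nm); Evaluation: percent drop in bead-associated FITC signal.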
NTR1 agonist = agonists of human neurotensin receptor NTR1 | P30989 | NTR1-U2OS beta-arrestin-GFP spot imaging, agonist mode | activation, % at 20 µM | actives 0.17% (n = 330,000) | AID 493036;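 active = activation at or above 40% of the spot to cytoplasm intensity ratio, with at least 20 cells analyzed; inconclusive = wells under 20 cells, flagged as cytotoxic or low count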;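 also: 0% = DMSO without peptide and 100% = 100 nM NTR1 peptide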
Beta2AR agonist = human beta-2 adrenergic receptor agonism by FAP. actives 0.43% (n = 340,000). Am2.2-beta2AR cells, FAP receptor internalization, flow cytometry. response, % (concentration not given with the values). P07550;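 active = response above a set limit, near 3 SD of response in nonfluorescent compounds, cut at about 42% in these data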
Target sequence (P07550 whole entry, looked up): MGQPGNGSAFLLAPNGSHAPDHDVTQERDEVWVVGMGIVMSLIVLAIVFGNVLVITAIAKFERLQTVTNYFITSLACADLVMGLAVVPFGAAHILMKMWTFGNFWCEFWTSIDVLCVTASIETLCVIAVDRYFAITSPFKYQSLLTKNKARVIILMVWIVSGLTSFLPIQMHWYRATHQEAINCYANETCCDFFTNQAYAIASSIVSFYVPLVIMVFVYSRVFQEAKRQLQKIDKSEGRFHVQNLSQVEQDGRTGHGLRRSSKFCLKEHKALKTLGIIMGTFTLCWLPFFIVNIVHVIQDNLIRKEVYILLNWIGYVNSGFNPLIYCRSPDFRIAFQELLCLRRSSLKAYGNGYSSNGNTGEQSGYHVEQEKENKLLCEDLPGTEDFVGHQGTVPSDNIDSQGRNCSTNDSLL
GRK2 inh = human GRK2 inhibition via aptamer displacement | P25098 | bead flow cytometry, FAM-aptamer displacement from GRK2 | inhibition of aptamer binding, % at 10 µM | actives 0.59% (n = 330,000) | AID 488847;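 active = inhibition of aptamer binding above 40%, roughly 3 SD of noise, on plates passing a quality check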;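 also: median bead fluorescence of bound FAM aptamer so fluorescent compounds give negative values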
TAG inh = triacylglycerol accumulation inhibition | inhibition, % at 12.5 µM | actives 0.66% (n = 230,000) | H9c2 cells, Nile Red lipid (TAG) fluorescence; cells loaded with 200 µM oleic acid;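 active = pattern-corrected inhibition of lipid staining of at least 50% with the nuclear-stain viability signal not falling by more than 50%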;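 also: 0% = DMSO wells and 100% = triacsin C control wells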
* marks the source's active call; other numbers are inactive results; ? = inconclusive; nt = no result given. Only some compounds are listed: those with a hit (about 2% of all), similar ones and a draw of the others.

SMILES	Lipid droplet	Arr AP2 block	NTR1 agonist	Beta2AR agonist	GRK2 inh	TAG inh
COC(=O)[C@@]12CCCCN1[C@H](c1ccc(-c3ccccc3)c(OC)c1)[C@H]1C(=O)N(C)C(=O)[C@H]12	nt	11	2	-18	1	3
Cc1oc2c(c(C)cc3oc(=O)c(CC(=O)NCCCO)c(C)c32)c1C	3	9	0	4	2	nt
Cc1ccc(-c2nc3ncccc3o2)cc1NC(=O)c1ccc([N+](=O)[O-])o1	0	17	15	11	4	nt
CS(=O)c1nc(-c2ccc(Br)cc2)cc(-c2ccccc2)c1C#N (configuration not stated)	12	11	66*	99*	6	nt
CCOC(=O)c1c(NC(NC(C)=O)C(Cl)(Cl)Cl)sc2c1CCCC2 (configuration not stated)	-1	13	14	12	73*	nt
COC(=O)c1c(NC(NC(C)=O)C(Cl)(Cl)Cl)sc2c1CCCC2 (configuration not stated)	14	-5	17	3	2	nt
CCC1CSC(Nc2ccc(C(=O)/C=C/c3ccc(OC)c(OC)c3)cc2)=N1 (configuration not stated)	8	-1	6	12	48*	nt
O=C(c1ccc2ccccc2c1O)N1CCCCC1	nt	nt	nt	nt	nt	-7
COc1ccc(Cn2c(SCc3ccccc3C)nc3cc(OC)c(OC)cc3c2=N)cc1	nt	23	31	34	0	59*
CN(CC(=O)N1CCN(c2cccc(Cl)c2)CC1)S(=O)(=O)c1cccs1	-25	0	3	53*	5	nt
O=C(O)/C=C/c1ccc(S(=O)(=O)Nc2ccc(C(=O)NCC(=O)O)cc2)cc1	19	-2	1	-1	3	2
CC1(C)Cc2c(sc(N)c2C#N)C(C)(C)N1	2	-24	1	-3	0	6
CCC(=O)NC(c1ccc(Cl)cc1Cl)c1ccc2cccnc2c1O (configuration not stated)	-42	-6	2	7	3	55*
O=C(COC(=O)Cc1c(Cl)cccc1Cl)NCc1ccco1	nt	-11	0	-18	6	0
Cn1cccc1C(=O)NC(=O)COC(=O)CCNS(=O)(=O)c1cccc(C(F)(F)F)c1	nt	2	0	-2	0	1
CC(C)(C)NC(=O)C(c1cccnc1)N(C(=O)c1csnn1)c1ccccc1 (configuration not stated)	3	0	0	-8	0	-2
COc1ccc(S(=O)(=O)n2cccc2)cc1OC	-4	-15	2	0	18	-12
COc1cc2c(cc1OC)C(COc1cc(C)cc(C)c1)N(C(C)=O)CC2 (configuration not stated)	-28	-3	1	-5	3	nt
COc1ccc([N+](=O)[O-])cc1NC(=O)c1cccs1	5	-9	0	-11	1	-13
COCCOC(=O)c1[nH]c2c(c1C)C(=O)CC(c1ccco1)C2 (configuration not stated)	-40	10	3	25	7	60*
O=S(=O)(Cc1ccccc1)N(O)c1ccccc1	-17	25	3	77*	0	nt
CCOc1ccc(/C=C2\SC(=S)N(N3C(=O)C4CC4C3=O)C2=O)cc1 (configuration not stated)	-20	12	0	84*	0	-19
COc1ccc(NC(=S)NCc2ccc3c(c2)cc(C)n3C)cc1	9	4	-2	1	1	16
O=C1ON=C(c2ccccc2)/C1=C/c1ccco1	-16	2	4	58*	2	-9
Oc1ccc(N=C/C=C/c2cccc(Br)c2)cc1-c1nc2ccccc2s1	11	1	5	3	85*	nt
SMILES	Lipid droplet	Arr AP2 block	NTR1 agonist	Beta2AR agonist	GRK2 inh	TAG inh
O=[N+]([O-])c1cccc(-c2cn3nc(-c4ccccc4)c(-c4ccccc4)nc3n2)c1	19	21	1	-6	14	-3
CC(OC(=O)c1ccc(Cl)nc1)C(=O)NC1(C#N)CCCCC1 (configuration not stated)	nt	4	-2	-13	0	-6
CC(=NNc1nc2ccccc2s1)c1ncccn1	nt	2	nt	-80	nt	63*
O=c1cc(N=Nc2ccc(Cl)cc2)[nH]c(=O)[nH]1	4	5	nt	51*	0	nt
CCOc1ccc(CCNC(=O)COC(=O)c2ccncc2)cc1OCC	nt	4	1	0	0	-5
C=C1CCN([C@@H](Cc2ccccc2)C(=O)NCc2ccc(Cl)cc2)S(=O)(=O)c2ccccc21	nt	3	-1	6	1	16
CCOC(=O)C1=NN(C(C)=O)C2(CC(=O)N(c3ccc(C)c(C)c3)C2=O)C1 (configuration not stated)	4	12	0	4	4	nt
Cc1c(C(=O)O)sc(S(=O)(=O)N2CCN(C(=O)CCc3ccccc3)CC2)c1C(=O)O	nt	8	0	-5	nt	6
COc1ccc(C(=O)Nc2ccc(C(=O)Nc3cccnc3)cc2)cc1	-3	-5	1	54*	0	nt
CCOC(=O)C1=C(C)NC(SCC(=O)Nc2nc(C)cs2)=C(C#N)C1c1cccs1 (configuration not stated)	nt	nt	2	nt	51*	nt
O=C(O)CC(NC(=O)CCc1ccccc1)c1ccc(Cl)cc1 (configuration not stated)	2	-11	0	5	3	nt
COc1ccc(C(=O)N/C(=C/c2cccnc2)C(=O)Nc2cccc(C(C)=O)c2)cc1OC	-10	-4	5	-5	0	nt
CC(C)=CCC/C(C)=C/CNC(=O)C[C@H]1C[C@H](C(=O)N2CCOCC2)[C@@]2(CCC3CCCC3)c3[nH]c4cc(-c5ccco5)ccc4c3CCN2C1=O	nt	7	7	-3	0	62*
Cc1ccc(C)c(NC(=O)CCC(=O)N/N=C/c2cc([N+](=O)[O-])ccc2O)c1	0	-5	0	65*	0	4
C=CS(=O)(=O)c1ccc(Oc2ccc(S(=O)(=O)C=C)cc2)cc1	-16	0	66*	42*	0	nt
C=CC(=O)N1C/C(=C/c2ccc(F)cc2)C(=O)/C(=C\c2ccc(F)cc2)C1	nt	17	nt	48*	nt	78*
CCOC(=O)Cn1nc(Cc2ccccc2)c2ccccc2c1=O	nt	-9	-1	26	0	24
CCOc1ccccc1NC(=O)N1CCCC1C(=O)NCc1ccco1 (configuration not stated)	40	4	2	-1	nt	nt
CCn1c(=O)c(C(=O)Nc2nc3ccccc3[nH]2)c(O)c2ccccc21	nt	1	-1	-8	81*	-3

Screens deposited in PubChem by several laboratories.
